Reference: paper PMC5822492 (Pharmacognosy Magazine, 2018)
Values after ≈ are worked out from the molar mass of the structure shown.

What was measured:
[1] = tested on: angiogenesis-related proteins of HepG2 cells; assay: Human cytokine; assay type: cell-based; details: HepG2, 6.25 μg/mL, cytokine array
How it was run: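 HepG2 cells were exposed to 6.25 µg/mL test compound. Samples with a biotinylated detection-antibody cocktail were bound to a membrane antibody array of angiogenesis proteins carrying duplicate spots. Detection used streptavidin-HRP chemiluminescence on X-ray film with densitometry. Values are fold change versus untreated cultures.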

WRL68 cells = assay: MTT cell proliferation inhibition, WRL68; assay type: cell-based; details: Homo sapiens, WRL68, 72 h, read-out: IC50±SD
How it was run: (§1)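 HepG2 (passage 4–7), HUVEC and WRL68 cells (1 × 10^4) were exposed to test compound for 72 h, with 1% DMSO as negative control. Then 20 µL MTT (5 mg/mL in PBS) was added for 5 h at 37°C, 5% CO2. Absorbance was read at 570 nm against 630 nm reference, and viability expressed as percent of untreated cells. Triplicates were run and the experiment repeated three times.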

[2] = tested on: chick chorioallantoic membrane neovascularization; assay: Chorioallantoic membrane; assay type: in vivo, chicken; details: 24 h, 6.25 and 12.5 μg/mL (Figure 3 legend)
How it was run: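 On fertilized eggs incubated from day 5 at 37°C in constant humidity, 5 mL albumin was aspirated and the eggs laid horizontally to detach the CAM. Test compound in 1.2% agarose disks went onto the CAM through a shell window, with agarose-only disks as negative control. The window was taped and eggs incubated 24 h. Vessels were counted from dissecting-microscope photographs as mean count per CAM.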

HepG2 cells = assay: MTT cell proliferation inhibition, HepG2; assay type: cell-based; details: Homo sapiens, HepG2, 72 h, read-out: IC50±SD
How it was run: as §1

HepG2 cells migration = assay: Cell migration; assay type: cell-based, human; details: HepG2, 6.25, 12.5, 25 μg/mL, up to 96 h; untreated closed after 96 h
How it was run: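 Confluent HepG2 monolayers were scratched and exposed to 6.25, 12.5 or 25 µg/mL test compound, with images taken at 0, 12, 24, 30, 48, 54, 72, 78 and 96 h. Gap distances were measured by inverted microscopy (×20), using ten fields per treatment and at least 10 readings per field. Cell-free area gave percentage wound closure.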

HUVECs tube formation = assay: Endothelial cell tube formation assay; assay type: cell-based, human
How it was run: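 HUVECs grown in ECM-2 were trypsinized and resuspended in basal medium with 0.1% BSA. 5 × 10^4 cells were seeded onto tube-formation matrix plates with test compound or suramin as positive control, for 4–6 h at 37°C, 5% CO2. After HBSS washes, tube junctions were counted at ×4 and expressed as percentage inhibition.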

[3] = tested on: human umbilical vein endothelial cells (HUVEC); assay: MTT cell proliferation inhibition, HUVEC; assay type: cell-based; details: 72 h
How it was run: as §1

[4] = tested on: microvessel outgrowth from rat aortic rings; assay: Ex vivo rat aortic ring assay; details: 12.5 μg/mL, day 5, not significantly different from suramin
How it was run: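 Thoracic aortas from 10–12-week male Sprague Dawley rats were rinsed in HBSS with 2.5 µg/mL amphotericin B, cleaned and cut into 1 mm rings. Rings were embedded in fibrinogen (3 mg/mL)/thrombin gel in serum-free M199 with aprotinin, then fed M199 with 20% HIFCS and additives at 37°C, 5% CO2. Test compound ran 1.56–12.5 µg/mL, suramin positive, 1% DMSO negative. Day-5 sprouting area was measured (×4) in three experiments, six replicates each, as mean ± SD.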

[5] = tested on: VEGF, MMP-9 and NF-κB expression in HepG2 cells; assay: Western blot analysis of VEGF, MMP-9 and NF-κB; assay type: cell-based, human; details: 6.25 μg/mL, P < 0.05
[6] = Homo sapiens, HUVEC, read-out: inhibition of endothelial tube formation

Structure (SMILES): C/C1=C\CC(C)(C)/C=C/C(=O)/C(C)=C/CC1 [ZER, zerumbone]
- MMP expression [1]: inhibited expression
- VEGF expression [1]: inhibited expression
- angiogenin expression [1]: inhibited expression
- angiopoietin expression [1]: inhibited expression
- endostatin expression [1]: increasing expression
- thrombospondin expression [1]: increasing expression
- IC50 (WRL68 cells): 150 ± 0.4 µg/mL (≈ 687 µM)
- effect on CAM vasculature [2]: vascular regression
- IC50 (HepG2 cells): 6.2 ± 0.7 µg/mL (≈ 28.4 µM)
- scratch wound closure (HepG2 cells migration): not scratch closure
- effect on endothelial tube network (HUVECs tube formation; HUVECs, 3.125 μg/mL): reduced the intensity of network structures and caused the formation of incomplete and broken tubules
- inhibition at 12.5 µg/mL (HUVECs tube formation; [6]): 89%
- IC50 ([3]; Homo sapiens, read-out: IC50±SD, HUVEC, MTT, 72 h): > 50 µg/mL
- IC50±SD ([3]; MTT): 62.0 ± 1.3 µg/mL (≈ 284 µM)
- inhibition of neovascularization [4]: almost complete inhibition
- Matrix metalloproteinase-9 (MMP-9) expression [5]: downregulation
- NF-κB expression [5]: downregulation
- VEGF expression [5]: downregulation

Structure (SMILES): Cc1ccc(C(=O)Nc2ccc(S(=O)(=O)O)c3cc(S(=O)(=O)O)cc(S(=O)(=O)O)c23)cc1NC(=O)c1cccc(NC(=O)Nc2cccc(C(=O)Nc3cc(C(=O)Nc4ccc(S(=O)(=O)O)c5cc(S(=O)(=O)O)cc(S(=O)(=O)O)c45)ccc3C)c2)c1 [Suramin, reference compound]
- inhibition at 100 µg/mL (HUVECs tube formation; [6]): 96%
